Source: ChEMBL document CHEMBL1138851, “Synthesis, antifungal activity, and structure-activity relationships of coruscanone A analogues” (J Med Chem, 2006)
Values after ≈ are worked out from the molar mass of the structure shown.

Key:
[1] = tested on: Candida albicans; test: Antifungal activity against Candida albicans ATCC 90028; type: functional, organism-based
Method in brief: (§1)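 Broth microdilution; samples serially diluted in 20% DMSO/saline, duplicate wells. Inoculum 1.0 × 10⁴ CFU/ml in RPMI 1640/2% dextrose/0.03% glutamine/MOPS, pH 6.0. Incubated 37 °C, 18–24 h; OD630 read before and after incubation. IC50 from percent growth vs concentration; MIC as lowest concentration with no detectable growth; MFC as no growth on agar after plating 5 μl from clear wells.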

[2] = tested on: Candida albicans; test: Antifungal activity against fluconazole-susceptible Candida albicans; type: functional, organism-based
Method in brief: as §1, with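 “wells.” for “wells. Inoculum 1.0 × 10⁴ CFU/ml in RPMI 1640/2% dextrose/0.03% glutamine/MOPS, pH 6.0.”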

[3] = tested on: Candida albicans; test: Antifungal activity against fluconazole-resistant Candida albicans; type: functional, organism-based
Method in brief: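 Broth microdilution (NCCLS-based) against patient isolate #17 (last isolate during fluconazole therapy, azole-resistant); samples serially diluted in 20% DMSO/saline, tested in duplicate. Inoculum 1.0 × 10⁴ CFU/ml in RPMI 1640/2% dextrose/0.03% glutamine/MOPS pH 6.0; 37 °C, 18–24 h; OD630 read before and after. IC50 from % growth versus concentration; MIC = no detectable growth; MFC by subculture onto agar. Means of three independent experiments.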

[4] = tested on: Cryptococcus neoformans; test: Antifungal activity against Cryptococcus neoformans ATCC 90113; type: functional, organism-based
Method in brief: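 Serial dilutions in 20% DMSO/saline, tested in duplicate. Inoculum 1.0 × 10⁵ CFU/ml in Sabouraud dextrose broth. Incubated 30 °C, 72 h; OD630 read before and after incubation. IC50 from percent growth vs concentration; MIC as lowest concentration with no detectable growth; MFC as no growth on agar after plating 5 μl from clear wells.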

[5] = tested on: Aspergillus fumigatus; test: Antifungal activity against Aspergillus fumigatus ATCC 90906; type: functional, organism-based
[6] = tested on: Vero; test: Cytotoxicity against Vero cells by neutral red method; type: cell-based; details: Chlorocebus sabaeus
Method in brief: (§2)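 Neutral red assay on ATCC-sourced Vero (African green monkey kidney […]) and LLC-PK1 (pig kidney epithelial) cells. Top test concentration 10 μg/mL. Values are means of three independent experiments.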

[7] = tested on: LLC-PK1; test: Cytotoxicity against LLC-PK1 cells by neutral red method; type: cell-based; details: Sus scrofa; method in brief: as §2

IC50 [1] [µg/mL] | IC50 [4] [µg/mL] | IC50 [5] [µg/mL] | SMILES | MFC [1] [µg/mL] | MIC [1] [µg/mL] | IC50 [2] [µg/mL] | MFC [2] [µg/mL] | MIC [2] [µg/mL] | IC50 [3] [µg/mL] | MFC [4] [µg/mL] | MIC [4] [µg/mL] | MFC [5] [µg/mL] | MIC [5] [µg/mL] | IC50 [6] [µg/mL] | IC50 [7] [µg/mL] | MFC [3] [µg/mL] | MIC [3] [µg/mL]
> 20 | > 20 | > 20 | CO/C(C)=C1\C(=O)C=C(C)C1=O | – | – | – | – | – | – | – | – | – | – | – | – | – | –
> 20 | > 20 | > 20 | CC1=C(C)C(=O)C(=C(/C=C/c2ccccc2)OC(=O)/C=C/c2ccccc2)C1=O | – | – | – | – | – | – | – | – | – | – | – | – | – | –
> 20 | > 20 | > 20 | CC1=CC(=O)/C(=C(O)/C=C/c2ccccc2)C1=O | – | – | – | – | – | – | – | – | – | – | – | – | – | –
> 20 | > 20 | > 20 | CC1=CC(=O)/C(=C(O)/C=C/c2cccs2)C1=O | – | – | – | – | – | – | – | – | – | – | – | – | – | –
> 20 | > 20 | > 20 | CC(=O)OC(/C=C/c1ccccc1)=C1C(=O)C(C)=C(C)C1=O | – | – | – | – | – | – | – | – | – | – | – | – | – | –
> 20 | > 20 | > 20 | O=C1C=C(c2ccccc2)C(=O)/C1=C(O)\C=C\c1ccccc1 | – | – | – | – | – | – | – | – | – | – | – | – | – | –
> 20 | > 20 | > 20 | CCOC(/C=C/c1ccccc1)=C1C(=O)C(C)=C(C)C1=O | – | – | – | – | – | – | – | – | – | – | – | – | – | –
> 20 | > 20 | > 20 | COC(/C=C/c1ccccc1)=C1C(=O)C(C)=C(C)C1=O | – | – | – | – | – | – | – | – | – | – | – | – | – | –

SMILES | IC50 [1] [µg/mL] | IC50 [4] [µg/mL] | IC50 [5] [µg/mL] | MFC [1] [µg/mL] | MIC [1] [µg/mL] | IC50 [2] [µg/mL] | MFC [2] [µg/mL] | MIC [2] [µg/mL] | IC50 [3] [µg/mL] | MFC [4] [µg/mL] | MIC [4] [µg/mL] | MFC [5] [µg/mL] | MIC [5] [µg/mL] | IC50 [6] [µg/mL] | IC50 [7] [µg/mL] | MFC [3] [µg/mL] | MIC [3] [µg/mL]
COC(/C=C/c1ccccc1)=C1\C(=O)C=C(c2ccccc2)C1=O | > 20 | > 20 | > 20 | > 20 | > 20 | 20 (≈ 63.2 µM) | > 20 | > 20 | 18 (≈ 56.9 µM) | > 20 | > 20 | > 20 | > 20 | > 10 | 5.1 (≈ 16.1 µM) | – | –
COC(/C=C/c1ccco1)=C1\C(=O)C=C(C)C1=O | 1.4 (≈ 5.73 µM) | 3.4 (≈ 13.9 µM) | 8.98 (≈ 36.8 µM) | 4.17 (≈ 17.1 µM) | 4.17 (≈ 17.1 µM) | 0.93 (≈ 3.81 µM) | 2.5 (≈ 10.2 µM) | 2.5 (≈ 10.2 µM) | 2.4 (≈ 9.83 µM) | 13 (≈ 53.2 µM) | 10 (≈ 40.9 µM) | 20 (≈ 81.9 µM) | 20 (≈ 81.9 µM) | 3.3 (≈ 13.5 µM) | 3.3 (≈ 13.5 µM) | 6.67 (≈ 27.3 µM) | 4.17 (≈ 17.1 µM)
COC(/C=C/c1ccc(O)cc1)=C1\C(=O)C=C(C)C1=O | 3.3 (≈ 12.2 µM) | 6.95 (≈ 25.7 µM) | > 20 | 10 (≈ 37 µM) | 10 (≈ 37 µM) | 1.86 (≈ 6.88 µM) | 13 (≈ 48.1 µM) | 5 (≈ 18.5 µM) | 5.35 (≈ 19.8 µM) | > 20 | > 20 | > 20 | > 20 | 3.7 (≈ 13.7 µM) | 3.4 (≈ 12.6 µM) | 20 (≈ 74 µM) | 20 (≈ 74 µM)
CCOC(/C=C/c1ccccc1)=C1\C(=O)C=C(C)C1=O | 5.02 (≈ 18.7 µM) | 5.02 (≈ 18.7 µM) | > 20 | 20 (≈ 74.5 µM) | 20 (≈ 74.5 µM) | 2.49 (≈ 9.28 µM) | 17 (≈ 63.4 µM) | 12 (≈ 44.7 µM) | 4.51 (≈ 16.8 µM) | 20 (≈ 74.5 µM) | 20 (≈ 74.5 µM) | > 20 | > 20 | 4.8 (≈ 17.9 µM) | 4 (≈ 14.9 µM) | 20 (≈ 74.5 µM) | 13 (≈ 48.5 µM)
COC(/C=C/c1cccs1)=C1\C(=O)C=C(C)C1=O | 1.21 (≈ 4.65 µM) | 2.49 (≈ 9.57 µM) | 9.81 (≈ 37.7 µM) | 3.33 (≈ 12.8 µM) | 3.33 (≈ 12.8 µM) | 0.74 (≈ 2.84 µM) | 2.5 (≈ 9.6 µM) | 2.5 (≈ 9.6 µM) | 1.39 (≈ 5.34 µM) | 12 (≈ 46.1 µM) | 12 (≈ 46.1 µM) | > 20 | 20 (≈ 76.8 µM) | 3 (≈ 11.5 µM) | 2.8 (≈ 10.8 µM) | 4.17 (≈ 16 µM) | 4.17 (≈ 16 µM)
